Bridges are numbered along the chain shown (N, C = ends). Where no end group is shown, it is not given here.
Columns and labels:
[1] = FRET assay in solution of Cy3- and Cy5-labeled peptides; format: physicochemical; settings: 100 nM Cy3-labeled plus 100 nM Cy5-labeled peptide in PBS, excitation of Cy3 at 490 nm, microplate reader, n = 3
[2] = cited from earlier work
[3] = Native mass spectrometry of oligomeric state; format: physicochemical; settings: 50 mM ammonium acetate (pH 6.9), native ESI-MS, column bypassed
How it was run: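 Intact-mass LC/MS on a QTof instrument fed by UHPLC, with the column bypassed to capture the full oligomer profile. Test compound was in 50 mM ammonium acetate (pH 6.9) under native conditions. Electrospray in positive ionization mode; source temperature 300 °C; ion spray voltage 5500 V. Spectra were inspected over the expected regions for larger oligomers.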

[4] = Differential scanning calorimetry of the oligomers; format: physicochemical; settings: DSC, 10 mg/mL in 20 mM Tris-HCl pH 7.5, 100 mM NaCl, 4 to 110 °C at 1 °C/min, 3 atm, first scan

FRET efficiency [1]: 0.36
oligomeric state by native mass spectrometry [3]: prefers to form oligomers
melting temperature (Tm2) [4]: 63.8 °C
Sequence: LKKLCLKLKKLCKLAG (disulfide 5-12 (inferred)) [LK-3]
molecularity of the oligomer by SEC-MALS [2]: tetramer of dimers

Reference: article PMC11292830 (ACS Omega, 2024)
